Measured values of several laboratories.
Protocols differ between the studies behind these lines.
Target: G protein-coupled receptor kinase 5 (GRK5, Homo sapiens, UniProt P34947)

CCCOc1ccc(OC)c(F)c1C(=O)c1ccc(C(=O)N[C@@H]2CNC[C@H]2NC(=O)c2ccc3[nH]ncc3c2)cc1 gave a remaining activity of 114% (enzyme activity; inhibitor; 10 µM).
For CC(C)(C)c1nc2c(s1)c1nc(N)ncc1c1ccc(NS(=O)(=O)c3c(F)cccc3F)c(F)c12, the remaining activity was 84% (enzyme activity; inhibitor; radiometric; 1 µM).
With COc1cc2ncnc(Nc3ccc(Oc4ccccc4)c(C)c3C)c2cc1OC the inhibition was 0% (enzyme activity; inhibitor; 1 µM).
For O=C(Nc1cnn(-c2csc(C(=O)NC3COC3)c2)c1)Nc1ccccc1Cl, the remaining activity was 98% (enzyme activity; inhibitor; 5 µM).
For CCCS(=O)(=O)Nc1ccc(F)c(C(=O)c2c[nH]c3ncc(-c4ccc(Cl)cc4)cc23)c1F, the inhibition was less than 10% (enzyme activity; inhibitor; 1 µM).
The inhibition of COc1cc2ncnc(Nc3ccc(Oc4ccccc4)cc3C)c2cc1OC is reported as -2% (enzyme activity; inhibitor; 1 µM).
Cc1ccc(Nc2nccc(N(C)c3ccc4c(C)n(C)nc4c3)n2)cc1S(N)(=O)=O gave an inhibition of -10% (enzyme activity; inhibitor; 10 µM).
Cc1sc(C(=O)NC2COC2)cc1-n1cc(NC(=O)Nc2c(F)cccc2Cl)cn1 has a remaining activity of 113% (enzyme activity; inhibitor; 10 µM).
The activity vs control of Cc1cc(NC(=O)c2cccc3cc(-c4cccc5[nH]nc(N)c45)ccc23)ccc1F is reported as 112% (enzyme activity; inhibitor; 0.1 µM).
With CNC(=O)c1cc(Oc2ccc(NC(=O)Nc3ccc(Cl)c(C(F)(F)F)c3)cc2)ccn1 the inhibition was 7% (enzyme activity; inhibitor; 0.3 µM).
With COc1cc(Cl)c(C(=O)N[C@@H](CN[C@H]2CC[C@@H](N)CC2)Cc2ccc(C#N)cc2)cc1-c1ccc(CN[C@H](C)c2ccc(C)cc2)o1 the remaining activity was 99% (enzyme activity; inhibitor; 1 µM).
The remaining activity of CCN(CC)c1ccc(C2=NNC(=O)CC2C)cc1[N+](=O)[O-] (centres unmarked) is reported as 103% (enzyme activity; inhibitor; 10 µM).
With CC(C)(O)[C@H]1CC[C@H](Nc2ccc3ncc(-c4cccc(C(F)(F)F)c4)n3n2)CC1 the remaining activity was 95.1% (enzyme activity; inhibitor; 1 µM).
For Cc1ccc(C(=O)NCc2ccsc2)cc1C#Cc1cn(C(C)C)c2ncnc(N)c12, the activity vs control was 111% (enzyme activity; inhibitor; 1 µM).
For Cc1ccc(NC(=O)c2ccc(C)c(C(F)(F)F)c2)cc1C#Cc1nn(C2CCC(O)CC2)c2ncnc(N)c12 (centres unmarked), the remaining signal was 99% (cell-free assay; 10 µM).
CN1CC(Oc2cnc(C#N)cc2-c2ccn3nc(NC(=O)C4CC4)cc3c2)C1 has an inhibition of 3% (enzyme activity; inhibitor; 1 µM).
For N#CCCc1ccc2c(c1)-c1[nH]c3ccc([N+](=O)[O-])cc3c1CC(=O)N2, the remaining signal was 103% (cell-free assay; 0.5 µM).
CC(C)(C)c1nc(-c2cccc(NS(=O)(=O)c3c(F)cccc3F)c2F)c(-c2ccnc(N)n2)s1 gave a remaining activity of 85% (enzyme activity; inhibitor; radiometric; 1 µM).
The remaining signal of O=C1NC(=O)c2cc(Nc3ccc(F)cc3)c(Nc3ccc(F)cc3)cc21 is reported as 101% (cell-free assay; 0.5 µM).
The remaining activity of Cc1cnc(NC2CCOCC2)nc1-n1cnc(C(=O)NC(CN)c2cc(F)cc(Cl)c2)c1 (centres unmarked) is reported as 96% (enzyme activity; inhibitor; radiometric; 1 µM).
